High-throughput results deposited in PubChem BioAssay by several laboratories.
PKD1 kinase inh – inhibitors of human PKD1 kinase, biochemical, fluorescence polarization | PKD1 kinase fluorescence polarization assay | Serine/threonine-protein kinase D1 (Homo sapiens), Q15139 | 200,000 compounds, 0.056% hits | inhibition, % (concentration not given with the values) | AID 797, 2007; in the data active means inhibition above about 50%
TNAP inh no acc – human TNAP enzyme inhibitors, primary screen, biochemical, luminescent, no phosphate acceptor, uHTS; Alkaline phosphatase, tissue-nonspecific isozyme (Homo sapiens), P05186; purified TNAP, CDP-star luminescence, 30 min; inhibition, % at 20 µM; 200,000 compounds, 0.26% hits;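 active means tissue-nonspecific alkaline phosphatase inhibition above about 50% at 20 µM in the single-dose screen, limit read from the data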;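 further: 0% = DMSO negative control and 100% = EDTA positive control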
Target sequence (P05186 whole entry, looked up): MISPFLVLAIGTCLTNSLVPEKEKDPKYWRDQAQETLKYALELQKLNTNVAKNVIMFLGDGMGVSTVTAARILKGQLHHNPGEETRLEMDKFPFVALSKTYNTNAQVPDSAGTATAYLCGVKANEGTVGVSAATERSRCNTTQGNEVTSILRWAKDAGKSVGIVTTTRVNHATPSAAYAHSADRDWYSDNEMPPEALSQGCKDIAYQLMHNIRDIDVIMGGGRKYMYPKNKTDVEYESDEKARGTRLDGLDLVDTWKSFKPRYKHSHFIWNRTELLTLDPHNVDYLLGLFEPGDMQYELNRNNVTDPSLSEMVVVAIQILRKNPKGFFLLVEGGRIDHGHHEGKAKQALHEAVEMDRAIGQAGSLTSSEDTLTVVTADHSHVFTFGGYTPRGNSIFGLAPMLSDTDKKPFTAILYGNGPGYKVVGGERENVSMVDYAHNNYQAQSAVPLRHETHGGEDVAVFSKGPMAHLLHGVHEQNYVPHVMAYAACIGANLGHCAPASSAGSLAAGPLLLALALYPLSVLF
Arbovirus anti – antivirals against arbovirus infection, primary screen, cell-based, full library, 10K replicate subset; inhibition, % at 10 µM; 200,000 compounds, 0.37% hits; AID 1251, 2008; arbovirus infection cell-based antiviral screen; in the data active means inhibition above about 30%
TNAP inh hiacc – human TNAP enzyme inhibitors, primary screen, biochemical, luminescent, high phosphate acceptor level, uHTS; purified TNAP, CDP-star luminescence, 1 M DEA; inhibition, % at 20 µM; 200,000 compounds, 0.03% hits;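 active means over 50% inhibition of tissue-nonspecific alkaline phosphatase at 20 µM in the single-dose screen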;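 further: plate controls were DMSO wells for no effect and EDTA-quenched wells as full inhibition for full effect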
TNAP act hi DEA – TNAP activators at high phosphate acceptor level, primary screen, biochemical, luminescence, uHTS | purified TNAP, CDP-star luminescence, 1 M DEA, 30 min; hits give high values; 0 = EDTA background, 1 = DMSO-only activity | activation factor at 20 µM | 200,000 tested, under 10 active;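 active means activation factor at least 2 at 20 µM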
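Control set: EDTA negative control, DMSO positive control / Assay system: human TNAP / Quantity: TNAP 1/800 final / Evaluation: TNAP activation factor scaled between EDTA and DMSO control wells / Measured by: luminescent substrate turnover signal / Compound dosing: one dose, 20 µM / Times: 30 min enzyme reaction at room temperature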
FP interf 140K – fluorescence polarization interference in PKD1 assay, artefact control for PKD1 inhibitor project, biochemical, 140K library; AID 1315, 2008; PKD1 FP assay interference counter-screen; inhibition, % at 10 µM; shares compounds with PKD1 kinase inh; 85 tested, under 10 active; call rule not given here
* marks the source's active call; other numbers are inactive results. Most compounds without a hit are left out; they make up all but 0.72% or so of the library.

`CCOC(=O)[C@@]12C(=O)C(=O)N[C@]1(c1ccccc1)C1OCCCC12` (some centres not stated) gave PKD1 kinase inh -8.3, TNAP inh no acc -4.7, Arbovirus anti -2.6, TNAP inh hiacc -1.0 and TNAP act hi DEA 1.
For Cc1cccc(N/N=C(\C(N)=O)C2=NC(C)(C)Cc3ccccc32)c1 the results were PKD1 kinase inh -3.2, TNAP inh no acc 1.9, Arbovirus anti -28.7, TNAP inh hiacc 0.3 and TNAP act hi DEA 1.
For c1ccc2c(c1)[nH]c1cnccc12 the results were PKD1 kinase inh -2.5, TNAP inh no acc -5.6, Arbovirus anti 5.2, TNAP inh hiacc 3.4 and TNAP act hi DEA 1.
`O=c1[nH]c(O)c(/C=C2\C=NN=C2c2ccccc2)c(=O)[nH]1` gave PKD1 kinase inh -9.9, TNAP inh no acc 51.3*, Arbovirus anti 0.3, TNAP inh hiacc 1.3 and TNAP act hi DEA 1.
Screening O=C1NC(=O)N(c2ccc3c(c2)OCO3)C(=O)/C1=C\c1ccc(N2CCCCC2)o1 returned PKD1 kinase inh -16.5, TNAP inh no acc 39.5, Arbovirus anti 6.0, TNAP inh hiacc 42.3 and TNAP act hi DEA 0.6.
`O=C1Nc2ccccc2/C1=C/c1cnc[nH]1` gave PKD1 kinase inh 69.5*, TNAP inh no acc -13.0, Arbovirus anti -8.7, TNAP inh hiacc -0.2, TNAP act hi DEA 1 and FP interf 140K -24.2.
For CC1=NN(c2ccccc2)C(=O)/C1=C/c1c(O)[nH]c(=O)[nH]c1=O the results were PKD1 kinase inh 0.8, TNAP inh no acc 9.7, Arbovirus anti 10.2, TNAP inh hiacc 14.4 and TNAP act hi DEA 0.9.
`C=CCC1C(=O)NC(=S)NC1=O` gave PKD1 kinase inh -8.0, TNAP inh no acc 0.3, Arbovirus anti -1.6, TNAP inh hiacc -0.6 and TNAP act hi DEA 1.
COc1cc2c(cc1OC)-c1c(OC)c(OC)c(OC)c3ccnc(c13)C2=O was read as PKD1 kinase inh 50.3*, TNAP inh no acc 9.4, Arbovirus anti -39.4, TNAP inh hiacc 15.0, TNAP act hi DEA 0.8 and FP interf 140K -18.0.
CCn1c(O)c(/C=N/NC(=O)c2ccncc2)c(=O)[nH]c1=S was read as PKD1 kinase inh 4.1, TNAP inh no acc 84.1*, Arbovirus anti 19.1, TNAP inh hiacc 7.8 and TNAP act hi DEA 0.9.
Screening Cc1cccc(N2C(=O)/C(=C/c3ccc(N4CCN(C)CC4)o3)C(=O)NC2=S)c1C returned PKD1 kinase inh -13.8, TNAP inh no acc 51.4*, Arbovirus anti 4.1, TNAP inh hiacc 32.2 and TNAP act hi DEA 0.7.
Screening Cc1nn(-c2ccccc2)c2c1C(c1ccc3c(c1)OCO3)SCC(=O)N2 (configuration not stated) returned PKD1 kinase inh 4.5, TNAP inh no acc -17.6, Arbovirus anti 12.5, TNAP inh hiacc -1.4 and TNAP act hi DEA 1.
CC1(C)OC(c2ccccc2)=C/C(=C/C=C2C(=O)NC(=S)NC2=O)O1 was read as PKD1 kinase inh -6.6, TNAP inh no acc 58.7*, Arbovirus anti 10.4, TNAP inh hiacc 9.6 and TNAP act hi DEA 0.9.
CCC(C)n1c(O)c(/C=N/NC(=O)c2ccncc2)c(=O)[nH]c1=S (configuration not stated) was read as PKD1 kinase inh 8.4, TNAP inh no acc 74.7*, Arbovirus anti 26.3, TNAP inh hiacc -2.9 and TNAP act hi DEA 1.
CCc1ccccc1N1C(=O)/C(=C/c2ccc(N3CCN(C)CC3)o2)C(=O)NC1=S was read as PKD1 kinase inh -12.9, TNAP inh no acc 51.0*, Arbovirus anti 9.0, TNAP inh hiacc 43.9 and TNAP act hi DEA 0.6.
`CN1CCc2nc(N)c(C#N)c(-c3ccccc3)c2C1` gave PKD1 kinase inh 7.6, TNAP inh no acc -7.9, Arbovirus anti 9.7, TNAP inh hiacc -3.7 and TNAP act hi DEA 1.
For COc1ccc2ccc(O)c(CN3CC=C(c4ccccc4)CC3)c2c1 the results were PKD1 kinase inh 1.9, TNAP inh no acc -7.2, Arbovirus anti 30.1*, TNAP inh hiacc -0.1 and TNAP act hi DEA 1.
`CCCCC(=O)N/N=C/c1c(O)n(Cc2ccco2)c(=O)[nH]c1=O` gave PKD1 kinase inh -5.7, TNAP inh no acc 69.4*, Arbovirus anti 0.6, TNAP inh hiacc 1.4 and TNAP act hi DEA 1.
CCCC1(CCC)C(=O)NC(=Nc2ccc(C)cc2)NC1=O was read as PKD1 kinase inh -3.9, TNAP inh no acc 2.6, Arbovirus anti 4.8, TNAP inh hiacc -1.6 and TNAP act hi DEA 1.
For O=C(N/N=C/C1C(=O)NC(=S)N(c2ccccc2)C1=O)c1cc(Br)c(O)c(Br)c1 (configuration not stated) the results were PKD1 kinase inh -7.0, TNAP inh no acc 74.9*, Arbovirus anti -2.5, TNAP inh hiacc 0.1 and TNAP act hi DEA 1.
For CN1/C(=C\C=C2C(=O)NC(=S)NC2=O)C(C)(C)c2ccccc21 the results were PKD1 kinase inh -13.4, TNAP inh no acc 34.6, Arbovirus anti -0.7, TNAP inh hiacc 47.1 and TNAP act hi DEA 0.5.
COc1cc(CC2(CCc3ccncc3)C(=O)NC(=O)NC2=O)cc(OC)c1OC was read as PKD1 kinase inh 1.7, TNAP inh no acc -8.0, Arbovirus anti 0.0, TNAP inh hiacc -3.9 and TNAP act hi DEA 1.
Screening CC(C)n1c(=O)c(C=Nc2cccc([N+](=O)[O-])c2)c(O)n(CCc2ccccc2)c1=O returned PKD1 kinase inh 6.6, TNAP inh no acc 3.2, Arbovirus anti 5.9, TNAP inh hiacc 4.3 and TNAP act hi DEA 1.
Cc1c2ccncc2c(C)c2c1[nH]c1ccccc12 was read as PKD1 kinase inh 86.9*, TNAP inh no acc -14.9, Arbovirus anti -44.7, TNAP inh hiacc -1.4 and TNAP act hi DEA 1.
`COc1ccc(C)cc1NC(=O)c1c(C)nn(Cc2ccccc2)c1Cl` gave PKD1 kinase inh -1.0, TNAP inh no acc 3.0, Arbovirus anti 3.9, TNAP inh hiacc 0.3 and TNAP act hi DEA 1.
For CN1CCc2nc3sc(C#N)c(N)c3c(-c3cccs3)c2C1 the results were PKD1 kinase inh 4.6, TNAP inh no acc -4.2, Arbovirus anti 32.1*, TNAP inh hiacc 1.0 and TNAP act hi DEA 1.
